One block for each compound: values may come before it. The source made the active and inactive calls. The rule behind the calls is not given here.
Tests used:
[1] = biological target: T1, Heat shock protein HSP90 (Homo sapiens) (UniProt P07900+P08238); test: Inhibition of Hsp90 in human A549 cells assessed as effect on EGFR protein degradation at 0.5 to 5 times IC50 value after 12 hrs by western blot analysis; format: cell-based
Outline: (§1)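 MPER lysates. 15 µg protein per lane, reducing 10% SDS-PAGE, PVDF transfer, immunoblot for EGFR, Her2, C-Raf and Hsp90, chemiluminescent detection.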

[2] = biological target: T1, Heat shock protein HSP90 (Homo sapiens); test: Inhibition of Hsp90 in human A549 cells assessed as effect on EGFR levels at five times IC50 value after 2 to 12 hrs by Western blot analysis; format: cell-based
Outline: (§2)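 Lysed in MPER with protease/phosphatase inhibitors, clarified at 14,000g. 15 µg protein per lane run on reducing 10% gels, transferred to PVDF, immunoblotted, detected by HRP chemiluminescence.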

[3] = biological target: T2, B-raf/RAF proto-oncogene serine/threonine-protein kinase (Homo sapiens) (UniProt P04049+P15056); test: Inhibition of B-Raf/C-Raf in human A549 cells assessed as decrease in phosphorylated ERK levels at five times IC50 value by Western blot analysis; format: cell-based; conditions: TDE = time-dependent effect
T2 sequence (P04049 whole entry, looked up): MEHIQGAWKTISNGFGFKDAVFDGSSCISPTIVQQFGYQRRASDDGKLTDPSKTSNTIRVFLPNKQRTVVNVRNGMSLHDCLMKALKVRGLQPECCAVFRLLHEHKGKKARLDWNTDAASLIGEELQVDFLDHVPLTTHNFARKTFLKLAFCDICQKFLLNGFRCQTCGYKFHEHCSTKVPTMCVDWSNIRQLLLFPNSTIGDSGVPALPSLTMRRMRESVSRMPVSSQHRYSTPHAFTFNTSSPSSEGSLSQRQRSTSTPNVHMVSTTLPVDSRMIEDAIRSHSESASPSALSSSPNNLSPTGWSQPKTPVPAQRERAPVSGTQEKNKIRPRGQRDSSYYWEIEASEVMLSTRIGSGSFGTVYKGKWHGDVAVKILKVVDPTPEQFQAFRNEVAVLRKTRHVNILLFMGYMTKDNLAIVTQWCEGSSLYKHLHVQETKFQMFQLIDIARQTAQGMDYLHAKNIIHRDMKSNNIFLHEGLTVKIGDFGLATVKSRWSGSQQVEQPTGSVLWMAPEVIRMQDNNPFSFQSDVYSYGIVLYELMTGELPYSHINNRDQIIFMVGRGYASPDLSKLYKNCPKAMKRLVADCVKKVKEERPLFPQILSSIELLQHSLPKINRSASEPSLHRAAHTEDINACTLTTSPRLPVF
T2 sequence (P15056 whole entry, looked up): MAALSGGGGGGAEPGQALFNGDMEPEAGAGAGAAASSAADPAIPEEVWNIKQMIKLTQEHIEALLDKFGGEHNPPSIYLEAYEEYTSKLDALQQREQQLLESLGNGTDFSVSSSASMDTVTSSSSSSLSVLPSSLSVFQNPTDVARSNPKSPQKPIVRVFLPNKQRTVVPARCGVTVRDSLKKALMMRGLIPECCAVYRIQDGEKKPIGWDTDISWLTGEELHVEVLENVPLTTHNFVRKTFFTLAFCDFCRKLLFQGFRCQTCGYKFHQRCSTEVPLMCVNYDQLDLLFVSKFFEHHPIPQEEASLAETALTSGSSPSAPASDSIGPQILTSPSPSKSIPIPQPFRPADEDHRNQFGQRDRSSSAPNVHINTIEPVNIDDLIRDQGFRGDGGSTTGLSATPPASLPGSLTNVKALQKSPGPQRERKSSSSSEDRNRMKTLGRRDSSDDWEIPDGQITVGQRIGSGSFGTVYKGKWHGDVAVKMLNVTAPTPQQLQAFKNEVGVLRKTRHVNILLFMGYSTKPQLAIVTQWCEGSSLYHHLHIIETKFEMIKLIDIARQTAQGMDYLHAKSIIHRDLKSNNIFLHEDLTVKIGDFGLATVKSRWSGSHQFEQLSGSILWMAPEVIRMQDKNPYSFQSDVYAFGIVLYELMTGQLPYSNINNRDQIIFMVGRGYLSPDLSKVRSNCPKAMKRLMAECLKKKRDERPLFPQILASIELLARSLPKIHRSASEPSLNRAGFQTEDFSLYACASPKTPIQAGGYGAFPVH

[4] = biological target: T1, Heat shock protein HSP90 (Homo sapiens); test: Inhibition of Hsp90 in human MCF7 cells assessed as effect on Her2 protein degradation at 0.5 to 5 times IC50 value after 12 hrs by western blot analysis; format: cell-based; outline: as §1
[5] = test system: A549; test: Inhibition of PI3K activity in human A549 cells assessed as effect on phosphorylated Akt level at five times IC50 value after 2 to 12 hrs by Western blot analysis; format: cell-based; outline: as §2
[6] = biological target: T1, Heat shock protein HSP90 (Homo sapiens); test: Inhibition of Hsp90 in human A549 cells assessed as effect on c-Raf protein degradation at 0.5 to 5 times IC50 value after 12 hrs by western blot analysis; format: cell-based; outline: as §1
[7] = biological target: T1, Heat shock protein HSP90 (Homo sapiens); test: Inhibition of Hsp90 in human PC3MM2 cells upto 100 uM by luciferase refolding assay; format: cell-based
Outline: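 Luciferase-expressing PC3-MM2 cells heat-denatured at 50 °C for 8–12 min until luminescence fell to 1% of initial. 60,000 cells/100 µL added to compound (0–100 µM, 1% DMSO final) and left 1 h to recover. Luciferin/ATP/CoA reagent then added and luminescence read at once. Refolding expressed relative to 1% DMSO wells; triplicate points fitted to dose-response curves.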

[8] = test system: MRC5; test: Cytotoxicity against human MRC5 cells assessed as cell growth inhibition after 72 hrs by MTS assay; format: cell-based; conditions: MRC5, 72 h
Outline: (§3)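 Cells grown to confluence, seeded at 2000 cells/well and left overnight to attach. Compound added across a concentration range in DMSO (1% final), then 72 h at 37 °C, 5% CO2. Growth read by MTS/PMS relative to 1% DMSO wells (100% growth). IC50 taken from two separate experiments, each in triplicate.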

[9] = biological target: T1, Heat shock protein HSP90 (Homo sapiens); test: Inhibition of Hsp90 in human MCF7 cells assessed as effect on c-Raf protein degradation at 0.5 to 5 times IC50 value after 12 hrs by western blot analysis; format: cell-based; outline: as §1
[10] = biological target: T2, B-raf/RAF proto-oncogene serine/threonine-protein kinase (Homo sapiens); test: Inhibition of B-Raf/C-Raf heterodimerization in human A549 cells at five times IC50 value after 24 hrs by SDS-PAGE/Western blot analysis; format: cell-based
Outline: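 Lysed in 0.1% NP40, 50 mM Tris pH 7.5, 150 mM NaCl with inhibitors. 500 µg protein incubated with B-Raf antibody overnight at 4 °C, captured on Protein G beads for 3 h at 4 °C, washed, eluted, then SDS-PAGE and immunoblot for c-Raf.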

[11] = test system: A549; test: Cytotoxicity against human A549 cells assessed as cell growth inhibition after 72 hrs by MTS assay; format: functional, cell-based; conditions: A549, 72 h; outline: as §3
[12] = biological target: T2, B-raf/RAF proto-oncogene serine/threonine-protein kinase (Homo sapiens); test: Inhibition of B-Raf/C-Raf in human A549 cells assessed as decrease in phosphorylated ERK levels after 12 hrs by Western blot analysis; format: cell-based
[13] = test system: MCF7; test: Cytotoxicity against human MCF7 cells assessed as cell growth inhibition after 72 hrs by MTS assay; format: functional, cell-based; conditions: MCF7, 72 h; outline: as §3
[14] = biological target: T2, B-raf/RAF proto-oncogene serine/threonine-protein kinase (Homo sapiens); test: Inhibition of B-Raf/C-Raf in human A549 cells assessed as decrease in phosphorylated MEK levels at five times IC50 value by Western blot analysis; format: cell-based; conditions: TDE = time-dependent effect
[15] = test system: A549; test: Effect on total Mek level in human A549 cells at five times IC50 value after 2 to 12 hrs by western blot analysis; format: ADME, cell-based; outline: as §2
[16] = test system: A549; test: Effect of total Akt levels in human A549 cells at five times IC50 value after 2 to 12 hrs by Western blot analysis; format: ADME, cell-based; outline: as §2
[17] = test system: A549; test: Effect on total Erk level in human A549 cells at five times IC50 value after 2 to 12 hrs by western blot analysis; format: ADME, cell-based; outline: as §2
[18] = biological target: T1, Heat shock protein HSP90 (Homo sapiens); test: Inhibition of Hsp90 in human A549 cells assessed as decrease in C-Raf levels at five times IC50 value after 2 to 12 hrs by Western blot analysis; format: cell-based; outline: as §2
[19] = biological target: T1, Heat shock protein HSP90 (Homo sapiens); test: Inhibition of Hsp90 in human A549 cells assessed as effect on Her2 protein degradation at 0.5 to 5 times IC50 value after 12 hrs by western blot analysis; format: cell-based; outline: as §1
[20] = biological target: T1, Heat shock protein HSP90 (Homo sapiens); test: Inhibition of Hsp90 in human MCF7 cells assessed as effect on EGFR protein degradation at 0.5 to 5 times IC50 value after 12 hrs by western blot analysis; format: cell-based; outline: as §1
[21] = biological target: T2, B-raf/RAF proto-oncogene serine/threonine-protein kinase (Homo sapiens); test: Inhibition of B-Raf/C-Raf in human A549 cells assessed as decrease in phosphorylated MEK levels after 12 hrs by Western blot analysis; format: cell-based
[22] = biological target: T2, B-raf/RAF proto-oncogene serine/threonine-protein kinase (Homo sapiens); test: Inhibition of B-Raf/C-Raf in human A549 cells assessed as effect on phosphorylated MEK levels at five times IC50 value after 24 hrs by Western blot analysis; format: cell-based
Outline: (§4)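 MPER lysates with protease/phosphatase inhibitors. 15 µg protein per lane on reducing 10% SDS gels, transferred to PVDF, immunoblotted, HRP chemiluminescent detection.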

[23] = biological target: T2, B-raf/RAF proto-oncogene serine/threonine-protein kinase (Homo sapiens); test: Inhibition of B-Raf/C-Raf in human A549 cells assessed as decrease in phosphorylated ERK levels at five times IC50 value after 12 hrs by Western blot analysis; format: cell-based
[24] = biological target: T2, B-raf/RAF proto-oncogene serine/threonine-protein kinase (Homo sapiens); test: Inhibition of B-Raf/C-Raf in human A549 cells assessed as effect on phosphorylated ERK levels at five times IC50 value after 24 hrs by Western blot analysis; format: cell-based; outline: as §4
[25] = biological target: T2, B-raf/RAF proto-oncogene serine/threonine-protein kinase (Homo sapiens); test: Inhibition of B-Raf/C-Raf in human A549 cells assessed as decrease in phosphorylated MEK levels at five times IC50 value after 12 hrs by Western blot analysis; format: cell-based
[26] = biological target: T1, Heat shock protein HSP90 (Homo sapiens); test: Inhibition of Hsp90 in human MCF7 cells assessed as decrease in Her2 levels at five times IC50 value after 12 hrs by Western blot analysis; format: cell-based; outline: as §1
[27] = test system: MCF7; test: Effect on Hsp90 expression in human MCF7 cells at 0.5 to 5 times IC50 value after 12 hrs by western blot analysis; format: ADME, cell-based; conditions: mcf7, 12 h; outline: as §1
[28] = biological target: T1, Heat shock protein HSP90 (Homo sapiens); test: Inhibition of Hsp90 in human A549 cells assessed as decrease in EGFR levels at five times IC50 value after 12 hrs by Western blot analysis; format: cell-based
[29] = biological target: T1, Heat shock protein HSP90 (Homo sapiens); test: Inhibition of Hsp90 in human A549 cells assessed as decrease in Her2 levels at five times IC50 value after 12 hrs by Western blot analysis; format: cell-based
[30] = biological target: T1, Heat shock protein HSP90 (Homo sapiens); test: Inhibition of Hsp90 in human MCF7 cells assessed as decrease in C-Raf levels at five times IC50 value after 12 hrs by Western blot analysis; format: cell-based; outline: as §1
[31] = biological target: T1, Heat shock protein HSP90 (Homo sapiens); test: Inhibition of Hsp90 in human A549 cells assessed as decrease in C-Raf levels at five times IC50 value after 12 hrs by Western blot analysis; format: cell-based
[32] = biological target: T1, Heat shock protein HSP90 (Homo sapiens); test: Inhibition of Hsp90 in human MCF7 cells assessed as decrease in EGFR levels at five times IC50 value after 12 hrs by Western blot analysis; format: cell-based; outline: as §1
[33] = test system: A549; test: Effect on B-Raf level in human A549 cells at five times IC50 value after 12 to 24 hrs by Western blot analysis; format: ADME, cell-based; outline: as §4
[34] = biological target: T1, Heat shock protein HSP90 (Homo sapiens); test: Inhibition of Hsp90 in human A549 cells assessed as decrease in Her2 levels at five times IC50 value after 24 hrs by Western blot analysis; format: cell-based; outline: as §4
[35] = biological target: T1, Heat shock protein HSP90 (Homo sapiens); test: Inhibition of Hsp90 in human A549 cells assessed as decrease in c-Raf levels at five times IC50 value after 24 hrs by Western blot analysis; format: cell-based; outline: as §4
[36] = biological target: T1, Heat shock protein HSP90 (Homo sapiens); test: Inhibition of Hsp90 in human A549 cells assessed as decrease in EGFR levels at five times IC50 value after 24 hrs by Western blot analysis; format: cell-based; outline: as §4
[37] = Cytotoxicity against human SKBR3 cells by MTS assay; conditions: SK-BR-3

- inhibition [1]: inactive
- inhibition [2]: inactive
- inhibition [3]: tde
- inhibition [4]: inactive
- inhibition [6]: inactive
- inhibition [7]: inactive
- inhibition [9]: inactive
- inhibition [10]: Active
- inhibition [12]: Dose-dependent effect
- inhibition [14]: tde
- inhibition [18]: inactive
- inhibition [19]: inactive
- inhibition [20]: inactive
- inhibition [21]: Dose-dependent effect
Compound: COc1cccc(-c2cc(NC(=O)Nc3cc4ccc(OC5CCN(C)CC5)c(C)c4oc3=O)ccc2OC)c1
- Activity [5]: inactive
- IC50 [8]: 4300 nM
- IC50 [11]: 150 nM
- IC50 [13]: 170 nM
- Activity [15]: Non-toxic
- Activity [16]: Non-toxic
- Activity [17]: Non-toxic

- inhibition [22]: inactive
- inhibition [23]: Active
- inhibition [24]: inactive
- inhibition [25]: Active
Compound: COc1ccc(NC(=O)Nc2cc3ccc(OC4CCN(C)CC4)c(C)c3oc2=O)cc1-c1ccccc1
- IC50 [11]: 410 nM

- inhibition [26]: Active
- inhibition [28]: Active
- inhibition [29]: Active
- inhibition [30]: Active
- inhibition [31]: Active
- inhibition [32]: Active
Compound: Cc1c(OC2CCN(C)CC2)ccc2cc(NC(=O)Nc3ccccc3)c(=O)oc12
- Activity [27]: Non-toxic
- IC50 [8]: 3600 nM
- IC50 [11]: 240 nM
- IC50 [13]: 770 nM

Compound: N#Cc1c(Oc2ccc(F)c(NC(=O)Cc3cccc(C(F)(F)F)c3)c2)ccc2nc(NC(=O)C3CC3)sc12
- Activity [33]: Non-toxic
- IC50 [11]: 1700 nM

- inhibition [34]: Active
- inhibition [35]: Active
- inhibition [36]: Active
Compound: Cc1c(OC2CCN(C)CC2)ccc2cc(NC(=O)Nc3cccc(-c4ccccc4)c3)c(=O)oc12
- IC50 [11]: 60 nM

- inhibition [22]: inactive
- inhibition [23]: Active
- inhibition [24]: inactive
- inhibition [25]: Active
Compound: COc1cccc(-c2cccc(NC(=O)Nc3cc4ccc(OC5CCN(C)CC5)c(C)c4oc3=O)c2)c1
- IC50 [11]: 280 nM

Compound: CCCS(=O)(=O)Nc1ccc(F)c(C(=O)c2c[nH]c3ncc(-c4ccc(Cl)cc4)cc23)c1F [VEMURAFENIB]
- Activity [33]: Non-toxic

Compound: CO[C@@H]1[C@@H](OC(N)=O)[C@@H](O)[C@H](Oc2ccc3c(O)c(NC(=O)c4ccc(O)c(CC=C(C)C)c4)c(=O)oc3c2C)OC1(C)C [NOVOBIOCIN]
- IC50 [37]: 700000 nM

From ChEMBL document CHEMBL3769404, “Novobiocin Analogues That Inhibit the MAPK Pathway” (J Med Chem, 2016)
